pEC50: −log10 of the molar value. Calls of active or inactive are those of the source. No cut-off for these calls is given here.
Experiments:
[1] = Negative chronotropic activity in neonatal Wistar rat Cardiomyocytes assessed as change in heart beating at 30 nM and at 37 degC after 5 mins; type: functional, Cardiac muscle cell
Method in brief: (§1)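 NRCMs from 1–2-day-old Wistar rats were cultured as monolayers in Halle SM 20-I medium with 10% heat-inactivated FCS and 2 μM fluorodeoxyuridine. Spontaneously beating clusters formed after 5–7 days (120–150 beats/min at 37 °C, inverted microscope). Compounds came from 1000-fold ethanol stocks and were tested at 30 nM final. Beating rates of 6–8 clusters were counted before and 5 min after addition. The change in beats/min is given as mean ± SE, n = 18–40 clusters from ≥3 independent cultures.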

Cardiac muscle cell [2] = assay: Negative chronotropic activity in neonatal Wistar rat Cardiomyocytes assessed as change in heart beating at > 5 nM after 5 mins at 37 degC; type: functional, cell-based
[3] = target: T1, Bifunctional epoxide hydrolase 2 (Homo sapiens) (UniProt P34913); assay: Inhibition of soluble epoxide hydrolase at 5 uM
T1 sequence (whole entry): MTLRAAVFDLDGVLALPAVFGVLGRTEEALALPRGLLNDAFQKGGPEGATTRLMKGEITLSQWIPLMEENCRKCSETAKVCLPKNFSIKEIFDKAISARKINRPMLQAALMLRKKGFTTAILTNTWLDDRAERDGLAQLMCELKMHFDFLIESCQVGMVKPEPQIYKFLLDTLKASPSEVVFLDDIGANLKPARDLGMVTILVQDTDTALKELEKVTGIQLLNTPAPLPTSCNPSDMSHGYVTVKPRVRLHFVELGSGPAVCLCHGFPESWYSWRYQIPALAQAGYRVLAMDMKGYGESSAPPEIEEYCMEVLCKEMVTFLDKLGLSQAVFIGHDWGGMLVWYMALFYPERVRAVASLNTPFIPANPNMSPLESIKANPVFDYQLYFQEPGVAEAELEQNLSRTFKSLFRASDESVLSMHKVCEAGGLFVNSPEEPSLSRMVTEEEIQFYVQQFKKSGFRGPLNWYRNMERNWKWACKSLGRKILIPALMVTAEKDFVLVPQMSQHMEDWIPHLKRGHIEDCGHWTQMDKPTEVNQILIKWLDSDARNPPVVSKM

[4] = Inhibition of (5Z,11Z)-16-(3-ethyloxiran-2-yl)hexadeca-5,11-dienoic acid-induced negative chronotropic activity in neonatal Wistar rat Cardiomyocytes at 30 nM after 5 mins; type: functional, Cardiac muscle cell; parameters: scale not given: the % may be the effect or the level left
Method in brief: (§2)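 NRCMs from 1–2-day-old Wistar rats were cultured as monolayers in Halle SM 20-I medium with 10% heat-inactivated FCS and 2 μM fluorodeoxyuridine. Spontaneously beating clusters formed after 5–7 days (120–150 beats/min). Cells were preincubated with the test antagonist (30 nM final) for 5 min at 37 °C, then the agonist was added (30 nM final). Beating was counted under an inverted microscope.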

[5] = Inhibition of EPA-induced negative chronotropic activity in neonatal Wistar rat Cardiomyocytes at 30 nM after 5 mins; type: functional, Cardiac muscle cell; parameters: scale not given: the % may be the effect or the level left
Cardiac muscle cell [6] = assay: Inhibition of (Z)-16-(3-ethyloxiran-2-yl)hexadec-11-enoic acid -induced negative chronotropic activity in neonatal Wistar rat Cardiomyocytes at 30 nM after 5 mins; type: functional, cell-based; method in brief: as §2
[7] = Inhibition of (5Z,8Z,11Z,14Z)-16-(3-ethyloxiran-2-yl)hexadeca-5,8,11,14-tetraenoic acid-induced negative chronotropic activity in neonatal Wistar rat Cardiomyocytes at 30 nM after 5 mins; type: functional, Cardiac muscle cell; parameters: scale not given: the % may be the effect or the level left; method in brief: as §2
[8] = Inhibition of (Z)-16-(2-(methylamino)-2-oxoacetamido)hexadec-11-enoic acid-induced negative chronotropic activity in neonatal Wistar rat Cardiomyocytes at 30 nM after 5 mins; type: functional, Cardiac muscle cell; parameters: scale not given: the % may be the effect or the level left; method in brief: as §2
[9] = target: T1, Bifunctional epoxide hydrolase 2 (Homo sapiens); conditions: 1 to 5 uM
[10] = Metabolic stability in rat liver homogenates after 30 mins by LC-MS analysis; type: ADME, tissue-based
Method in brief: (§3)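 Compounds were incubated with rat liver homogenate plus NADPH for 30 min at 37 °C. Parent compound and hydroxy-metabolites were analysed by LC/MS.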

Liver [11] = assay: Metabolic stability in rat liver homogenates assessed as epoxidation of compound by LC-MS analysis; type: ADME, tissue-based; conditions: tissue homogenate
Liver [12] = assay: Metabolic stability in rat liver homogenates assessed as hydroxylation of compound by LC-MS analysis; type: ADME, tissue-based; conditions: tissue homogenate; method in brief: as §3
Liver [13] = assay: Metabolic stability in rat liver homogenates assessed as formation of vic-diol 4 by LC-MS analysis; type: ADME, tissue-based; conditions: tissue homogenate
[14] = Metabolic stability in rat liver homogenates assessed as compound remaining after 30 mins by LC-MS analysis; type: ADME, tissue-based; method in brief: as §3
Liver [15] = assay: Metabolic stability in rat liver homogenates assessed as formation of regioisomeric hydroxy metabolite after 30 mins by LC-MS analysis; type: ADME, tissue-based; conditions: tissue homogenate, 0.5 h; method in brief: as §3
[16] = Negative chronotropic activity in neonatal Wistar rat Cardiomyocytes assessed as change in heart beating after 5 mins at 37 degC; type: functional, cell-based; conditions: cardiac muscle cell; method in brief: as §1

| SMILES | Activity [1] [bpm] | other results |
| --- | --- | --- |
| CCCC(=O)N(CCCC/C=C\CCCCCCCCCC(=O)O)C(C)C | 0.2 | – |
| CCC1OC1CCCCCCC/C=C\CCCCCCC(=O)O (stereo not given) | -0.6 | – |
| CCCC(=O)NC/C=C\CCCCCCCCCCCCC(=O)O | 12.8 | – |
| CC[C@@H]1O[C@@H]1C/C=C\CCCCCCCCCCCCC(=O)O | -21.1 | – |
| CNC(=O)C(=O)NCCCC/C=C/CCCCCCCCCC(=O)O | -4.7 | Activity (Cardiac muscle cell [2]): inactive |
| CNC(=O)C(=O)NC/C=C\CCCCCCCCCCCCC(=O)O | -1.3 | inhibition [3]: inactive |
| CCC1OC1C/C=C\CCCC/C=C\CCCCCCC(=O)O (stereo not given) | -2.7 | Activity [4]: 90%; Activity [5]: 90%; Activity (Cardiac muscle cell [6]): Active; Activity [7]: 90%; Activity [8]: 90% |
| CCC1OC1CCCC/C=C\CCCC/C=C\CCCC(=O)O (stereo not given) | -19.8 | – |
| CCN(C)C(=O)N(C)CCCC/C=C\CCCCCCCCCC(=O)O | -5.8 | – |
| CCC1OC1C/C=C\CCCCCCCCCCCCC(=O)O (stereo not given) | -1.2 | Activity (Cardiac muscle cell [6]): Active |
| CCCCNC(=O)CCC/C=C\CCCCCCCCCC(=O)O | -22.4 | – |
| CC[C@H]1O[C@H]1CCCC/C=C\CCCCCCCCCC(=O)O | 3.3 | – |
| CCCNC(=O)CCCC/C=C\CCCCCCCCCC(=O)O | -4.7 | – |
| CCNC(=O)NCCCC/C=C\CCCCCCCCCC(=O)O | -27 | Activity (Cardiac muscle cell [2]): Active; inhibition [9]: Dose-dependent effect |
| CCNC(=O)NC/C=C\CCCCCCCCCCCCC(=O)O | 17.8 | – |
| CCC1OC1CCCCCCCCCC/C=C\CCCC(=O)O (stereo not given) | -0.6 | – |
| CCC1OC1C/C=C\C/C=C\C/C=C\C/C=C\CCCC(=O)O (stereo not given) | -22.5 | remaining at 0.5 h [10]: 20%; Stability (Liver [11]): Unstable; Stability (Liver [12]): Unstable; Stability (Liver [13]): Unstable |
| CNC(=O)C(=O)NCCCC/C=C\CCCCCCCCCC(=O)O | -33.7 | Activity (Cardiac muscle cell [2]): Active; remaining at 0.5 h [14]: > 85%; inhibition [3]: inactive; Stability (Liver [15]): Stable |
| CNC(=O)C(=O)NCCCCC#CCCCCCCCCCC(=O)O | -2.6 | – |
| CC[C@H]1O[C@H]1C/C=C\C/C=C\C/C=C\C/C=C\CCCC(=O)O | 1.3 | – |
| CCCC(=O)NCCCC/C=C\CCCCCCCCCC(=O)O | -1.6 | – |
| CC[C@@H]1O[C@@H]1C/C=C\C/C=C\C/C=C\C/C=C\CCCC(=O)O | -21.3 | Activity (Cardiac muscle cell [2]): Active; pEC50 [16]: 9.00 |
| CCC1OC1CCCCCCCCCCCCCCCC(=O)O (stereo not given) | 0.8 | – |
| O=C(O)CCCCCCCCC/C=C\CCCC[C@@H]1O[C@@H]1CCO | -1.4 | – |
| O=C(O)CCCCCCCCC/C=C\CCCC[C@H]1O[C@H]1CCO | -4.8 | – |
| CCC(O)C(O)C/C=C\C/C=C\C/C=C\C/C=C\CCCC(=O)O (stereo not given) | 0 | – |
| CCC1OC1CCCC/C=C\CCCCCCCCCC(=O)O (stereo not given) | -18.3 | – |
| CC[C@@H]1O[C@@H]1CCCC/C=C\CCCCCCCCCC(=O)O | -20.3 | – |
| CCC1OC1C/C=C\CCCCCCC/C=C\CCCC(=O)O (stereo not given) | 0 | – |
| CC[C@H]1O[C@H]1C/C=C\CCCCCCCCCCCCC(=O)O | 0.7 | – |
